Test results taken from ChEMBL document CHEMBL1121685, “Development of new mitomycin C and porfiromycin analogues” (J Med Chem, 1981).

Columns and labels:
[1] = tested on: Mus musculus; test: Minimum effective dose that show activity against P-388 murine leukemia cells in CDF1 female mice, after intraperitoneal administration (optimal dose is 6.4 mg/kg); assay type: functional; settings: P388, ip, read-out: MED
Summary of the method: (§1)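 10⁶ P-388 ascites cells implanted ip in CDF₁ female mice. Six mice per dose, 10 saline-injected controls, and a concurrent mitomycin C reference group. %T/C = median survival time of treated/control × 100. MED is the lowest dose giving %T/C > 125. Therapeutic ratio = optimal dose/MED.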

[2] = tested on: Mus musculus; test: Antitumor activity against P-388 murine leukemia cells in CDF1 female mice after intraperitoneal administration at the specified optimal dose of 6.4 mg/kg; assay type: functional
[3] = Therapeutic ratio is expressed as ratio of optimal dose and minimum effective dose; assay type: ADME; settings: mouse; read-out: TR; summary of the method: as §1
[4] = tested on: Mus musculus; test: Minimum effective dose that show activity against P-388 murine leukemia cells in CDF1 female mice, after intraperitoneal administration (optimal dose is 3.2 mg/kg); assay type: functional; settings: P388, ip, read-out: MED; summary of the method: as §1
[5] = tested on: Mus musculus; test: Antitumor activity against P-388 murine leukemia cells in CDF1 female mice after intraperitoneal administration at the specified optimal dose of 3.2 mg/kg; assay type: functional
[6] = tested on: Mus musculus; test: Minimum effective dose that show activity against P-388 murine leukemia cells in CDF1 female mice, after intraperitoneal administration (optimal dose is 25.6 mg/kg); assay type: functional; settings: P388, ip, read-out: MED; summary of the method: as §1
[7] = tested on: Mus musculus; test: Antitumor activity against P-388 murine leukemia cells in CDF1 female mice after intraperitoneal administration at the specified optimal dose of 25.6 mg/kg; assay type: functional
[8] = tested on: Mus musculus; test: Minimum effective dose that show activity against P-388 murine leukemia cells in CDF1 female mice, after intraperitoneal administration (optimal dose is 12.8 mg/kg); assay type: functional; settings: P388, ip, read-out: MED; summary of the method: as §1
[9] = tested on: Mus musculus; test: Antitumor activity against P-388 murine leukemia cells in CDF1 female mice after intraperitoneal administration at the specified optimal dose of 12.8 mg/kg; assay type: functional
[10] = species on record: Mus musculus; test: Degree of leukopenia produced by compound is assessed form Percent change in white cells on days 5; assay type: functional
Summary of the method: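 BDG₁ male mice received a single ip dose on day 0. The dose series topped out at the LD₅₀ level, or at twice the optimal dose for some agents. Total white blood cell count was taken on days 3, 5 and 7 and expressed as % change from untreated controls. Significance was set at p ≤ 0.05 or p ≤ 0.01.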

[11] = species on record: Mus musculus; test: Half-wave potential produced by the compound at their optimal dose; assay type: functional; set-up: unit not given here
[12] = tested on: Mus musculus; test: Effect of compound on total white blood cell count in BDG1 male mice, after intraperitoneal administration at a dose of 90.5 mg/kg on day 3; assay type: functional
[13] = tested on: Mus musculus; test: Effect of compound on total white blood cell count in BDG1 male mice, after intraperitoneal administration at a dose of 90.5 mg/kg on day 5; assay type: functional
[14] = tested on: Mus musculus; test: Effect of compound on total white blood cell count in BDG1 male mice, after intraperitoneal administration at a dose of 67.9 mg/kg on day 3; assay type: functional
Summary of the method: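 Single ip dose given on day 0 to BDG₁ male mice. Total white blood cell count measured on days 3, 5 and 7, expressed as % change from control. Highest dose was at the LD₅₀, or at twice the optimal dose where so footnoted. Significance reported at p ≤ 0.05 and p ≤ 0.01. D marks death of one or more mice.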

`COC12[C@@H]3N[C@@H]3CN1C1=C(C(=O)C(NCC(N)=O)=C(C)C1=O)[C@@H]2COC(N)=O` (some centres undefined) gave a minimal effective dose [1] of 0.4 mg/kg, a T/C [2] of 217% and a selectivity ratio [3] of 16.

In the case of `COC1=C(C)C(=O)C2=C(C1=O)[C@H](COC(N)=O)C1(OC)[C@H]3[C@@H](CN21)N3C` (some centres undefined), the minimal effective dose [4] is reported as 0.4 mg/kg, the T/C [5] is reported as 180% and the selectivity ratio [3] is reported as 8.

`C=C(Cl)CNC1=C(C)C(=O)C2=C(C1=O)[C@H](COC(N)=O)C1(OC)[C@@H]3N[C@@H]3CN21` (some centres undefined) showed a minimal effective dose [6] of 3.2 mg/kg, a T/C [7] of 178% and a selectivity ratio [3] of 8.

`C#CCN(C)C1=C(C)C(=O)C2=C(C1=O)[C@H](COC(N)=O)C1(OC)[C@@H]3N[C@@H]3CN21` (some centres undefined) showed a minimal effective dose [8] of 0.8 mg/kg, a T/C [9] of 210% and a selectivity ratio [3] of 16.

`COC12[C@@H]3N[C@@H]3CN1C1=C(C(=O)C(NCc3cccnc3)=C(C)C1=O)[C@@H]2COC(N)=O` (some centres undefined) gave a minimal effective dose [8] of 3.2 mg/kg, a T/C [9] of 167% and a selectivity ratio [3] of 4.

For `COC12[C@@H]3N[C@@H]3CN1C1=C(C(=O)C(NCCc3ccccc3)=C(C)C1=O)[C@@H]2COC(N)=O` (some centres undefined), the minimal effective dose [6] was 1.6 mg/kg and the T/C [7] was 194%.

`C#CC(C)(C)NC1=C(C)C(=O)C2=C(C1=O)[C@H](COC(N)=O)C1(OC)[C@@H]3N[C@@H]3CN21` (some centres undefined) showed a minimal effective dose [6] of 1.6 mg/kg, a T/C [7] of 178% and a selectivity ratio [3] of 16.

With `COC12[C@@H](COC(N)=O)c3c(O)c(N=C4C=CC(=O)C=C4)c(C)c(O)c3N1C[C@@H]1[C@H]2N1C` (some centres undefined) the minimal effective dose [1] was 1.6 mg/kg, the T/C [2] was 137% and the selectivity ratio [3] was 4.

In the case of `COC12[C@@H]3N[C@@H]3CN1C1=C(C(=O)C(NCCCO)=C(C)C1=O)[C@@H]2COC(N)=O` (some centres undefined), the Change [10] is reported as -43%, the E1/2 [11] is reported as -0.42 and the minimal effective dose [6] is reported as 3.2 mg/kg. The T/C [7] was 244% and the selectivity ratio [3] was 8.

`COC12[C@@H]3N[C@@H]3CN1C1=C(C(=O)C(NCc3ccc(S(N)(=O)=O)cc3)=C(C)C1=O)[C@@H]2COC(N)=O` (some centres undefined) showed a minimal effective dose [6] of 6.4 mg/kg, a T/C [7] of 150% and a selectivity ratio [3] of 4.

In the case of `C=CCNC1=C(C)C(=O)C2=C(C1=O)[C@H](COC(N)=O)C1(OC)[C@H]3[C@@H](CN21)N3C` (some centres undefined), the minimal effective dose [8] is reported as 3.2 mg/kg, the T/C [9] is reported as 189% and the selectivity ratio [3] is reported as 4.

`COC12[C@@H](COC(N)=O)C3=C(C(=O)C(C)=C(NC4CC4)C3=O)N1C[C@@H]1[C@H]2N1C` (some centres undefined) gave a T/C [9] of 167% and a selectivity ratio [3] of 2.

`COC12[C@@H](COC(N)=O)C3=C(C(=O)C(C)=C(NCc4ccco4)C3=O)N1C[C@@H]1[C@H]2N1C` (some centres undefined) showed a minimal effective dose [6] of 1.6 mg/kg, a T/C [7] of 261% and a selectivity ratio [3] of 16.

Work on `COC12[C@@H](COC(N)=O)C3=C(C(=O)C(C)=C(NCCCO)C3=O)N1C[C@@H]1[C@H]2N1C` (some centres undefined) yielded a Change [12] of -78%, a Change [13] of -72% and a Change [14] of -85%. The minimal effective dose [6] was 1.6 mg/kg, the T/C [7] was 239% and the selectivity ratio [3] was 16.

`COC12[C@@H]3N[C@@H]3CN1C1=C(C(=O)C(NCc3ccccc3)=C(C)C1=O)[C@@H]2COC(N)=O` (some centres undefined) showed a minimal effective dose [8] of 1.6 mg/kg, a T/C [9] of 188% and a selectivity ratio [3] of 8.

With `COC12[C@@H]3N[C@@H]3CN1C1=C(C(=O)C(NCCCCl)=C(C)C1=O)[C@@H]2COC(N)=O` (some centres undefined) the minimal effective dose [8] was 6.4 mg/kg, the T/C [9] was 140% and the selectivity ratio [3] was 2.

Work on `CO[C@@]12[C@H](COC(N)=O)C3=C(C(=O)C(C)=C(N)C3=O)N1C[C@H]1[C@@H]2N1C` (some centres undefined) [PORFIROMYCIN] yielded a minimal effective dose [8] of 0.8 mg/kg, a T/C [9] of 225% and a selectivity ratio [3] of 16.
